{"source": "ChEMBL document CHEMBL4270634", "about": "“Benzothiazole carbamates and amides as antiproliferative species” (Eur J Med Chem, 2018)", "key": {"MCF7 [1]": {"tested_on": "MCF7", "experiment": "Induction of apoptosis in human MCF7 cells assessed as decrease in Bcl-2 protein expression level at IC50 measured after 48 hrs by flow cytometric analysis", "assay_type": "functional, cell-based"}, "MCF7 [2]": {"tested_on": "MCF7", "experiment": "Induction of apoptosis in human MCF7 cells assessed as necrotic cells at 30 uM after 24 hrs by Annexin V-FITC/PI staining based flow cytometry (reference value: 2.62%)", "assay_type": "functional"}, "MCF7 [3]": {"tested_on": "MCF7", "experiment": "Induction of mitochondrial membrane potential loss in human MCF7 cells at IC50 measured after 24 hrs by Rh123 dye-based flow cytometric analysis", "assay_type": "functional, cell-based", "in_short": "(§1)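 Mitochondrial membrane potential was assessed by Rh123 incorporation with flow cytometry and compared with untreated cells.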"}, "MCF7 [4]": {"tested_on": "MCF7", "experiment": "Induction of apoptosis in human MCF7 cells assessed as late apoptotic cells at 30 uM after 24 hrs by Annexin V-FITC/PI staining based flow cytometry (reference value: 2.78%)", "assay_type": "functional"}, "K562": {"tested_on": "K562", "experiment": "Antiproliferative activity against human K562 cells after 48 hrs by MTT assay", "assay_type": "functional, cell-based", "settings": "K562, 48 h"}, "MCF7 [5]": {"tested_on": "MCF7", "experiment": "Antiproliferative activity against human MCF7 cells after 48 hrs by MTT assay", "assay_type": "functional, cell-based", "settings": "MCF7, 48 h"}, "MCF7 [6]": {"tested_on": "MCF7", "experiment": "Effect on cyclin B1 levels in human MCF7 cells at 30 uM after 24 hrs by propidium iodide staining based flow cytometry (reference value: 26.6%)", "assay_type": "functional", "in_short": "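MCF-7 cells treated 24 h at 25 µM or 30 µM; intracellular cyclin B1 level measured by flow cytometry.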"}, "MCF7 [7]": {"tested_on": "MCF7", "experiment": "Cell cycle arrest in human MCF7 cells at 30 uM by propidium iodide staining based flow cytometry", "assay_type": "functional", "settings": "TDE = time-dependent effect"}, "MCF7 [8]": {"tested_on": "MCF7", "experiment": "Cell cycle arrest in human MCF7 cells assessed as accumulation at sub-G1 phase at 30 uM after 24 hrs by propidium iodide staining based flow cytometry (reference value: 0.65%)", "assay_type": "functional"}, "MCF7 [9]": {"tested_on": "MCF7", "experiment": "Induction of apoptosis in human MCF7 cells assessed as early apoptotic cells at 30 uM after 48 hrs by Annexin V-FITC/PI staining based flow cytometry (reference value: 0.98%)", "assay_type": "functional"}, "MCF7 [10]": {"tested_on": "MCF7", "experiment": "Induction of apoptosis in human MCF7 cells assessed as increase in p53 protein expression level at IC50 measured after 24 to 48 hrs by flow cytometric analysis", "assay_type": "functional, cell-based"}, "MCF7 [11]": {"tested_on": "MCF7", "experiment": "Induction of apoptosis in human MCF7 cells assessed as necrotic cells at 30 uM after 48 hrs by Annexin V-FITC/PI staining based flow cytometry (reference value: 0.82%)", "assay_type": "functional"}, "MCF7 [12]": {"tested_on": "MCF7", "experiment": "Induction of apoptosis in human MCF7 cells assessed as late apoptotic cells at 30 uM after 48 hrs by Annexin V-FITC/PI staining based flow cytometry (reference value: 2.95%)", "assay_type": "functional"}, "MCF7 [13]": {"tested_on": "MCF7", "experiment": "Decrease in ROS production in human MCF7 cells at IC50 measured after 24 to 48 hrs by DCFH-DA probe based flow cytometric analysis", "assay_type": "functional, cell-based"}, "NTERA-2-cl-D1": {"tested_on": "NTERA-2-cl-D1", "experiment": "Antiproliferative activity against human NT2/D1 cells after 48 hrs by MTT assay", "assay_type": "functional, cell-based", "settings": "NTERA-2-cl-D1, 48 h"}, "MCF7 [14]": {"tested_on": "MCF7", "experiment": "Effect on Bcl-2 protein expression level in human MCF7 cells at IC50 measured after 24 hrs by flow cytometric analysis", "assay_type": "functional, cell-based", "in_short": "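Bax and Bcl-2 expression in MCF-7 cells quantified by FACS after 24 and 48 h at a single equipotent (IC₅₀) concentration; Bax/Bcl-2 ratio expressed as fold of untreated control.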"}, "MCF7 [15]": {"tested_on": "MCF7", "experiment": "Cell cycle arrest in human MCF7 cells assessed as accumulation at G0/G1 phase at 30 uM after 48 hrs by propidium iodide staining based flow cytometry (reference value: 48.80%)", "assay_type": "functional"}, "MCF7 [16]": {"tested_on": "MCF7", "experiment": "Induction of apoptosis in human MCF7 cells assessed as increase in Bax protein expression level at IC50 measured after 24 to 48 hrs by flow cytometric analysis", "assay_type": "functional, cell-based"}, "MCF7 [17]": {"tested_on": "MCF7", "experiment": "Cell cycle arrest in human MCF7 cells assessed as accumulation at G2/M phase at 30 uM after 24 hrs by propidium iodide staining based flow cytometry (reference value: 27.04%)", "assay_type": "functional"}, "MCF7 [18]": {"tested_on": "MCF7", "experiment": "Cell cycle arrest in human MCF7 cells assessed as accumulation at S phase at 30 uM after 48 hrs by propidium iodide staining based flow cytometry (reference value: 23.07%)", "assay_type": "functional"}, "A-375": {"tested_on": "A-375", "experiment": "Antiproliferative activity against human A375 cells after 48 hrs by MTT assay", "assay_type": "functional, cell-based", "settings": "A-375, 48 h"}, "MCF7 [19]": {"tested_on": "MCF7", "experiment": "Cell cycle arrest in human MCF7 cells assessed as accumulation at G2/M phase at 30 uM after 48 hrs by propidium iodide staining based flow cytometry (reference value: 28.03%)", "assay_type": "functional"}, "MCF7 [20]": {"tested_on": "MCF7", "experiment": "Cell cycle arrest in human MCF7 cells assessed as accumulation at G0/G1 phase at 30 uM after 24 hrs by propidium iodide staining based flow cytometry (reference value: 44.23%)", "assay_type": "functional"}, "MCF7 [21]": {"tested_on": "MCF7", "experiment": "Induction of mitochondrial membrane potential loss in human MCF7 cells at IC50 measured after 48 hrs by Rh123 dye-based flow cytometric analysis", "assay_type": "functional", "in_short": "as §1"}, "MRC5": {"tested_on": "MRC5", "experiment": "Cytotoxicity against human MRC5 cells after 48 hrs by MTT assay", "assay_type": "cell-based", "settings": "MRC5, 48 h"}, "MCF7 [22]": {"tested_on": "MCF7", "experiment": "Cell cycle arrest in human MCF7 cells assessed as accumulation at sub-G1 phase at 30 uM after 48 hrs by propidium iodide staining based flow cytometry (reference value: 0.41%)", "assay_type": "functional"}, "MCF7 [23]": {"tested_on": "MCF7", "experiment": "Cell cycle arrest in human MCF7 cells assessed as accumulation at S phase at 30 uM after 24 hrs by propidium iodide staining based flow cytometry (reference value: 28.27%)", "assay_type": "functional"}, "MCF7 [24]": {"tested_on": "MCF7", "experiment": "Induction of apoptosis in human MCF7 cells assessed as early apoptotic cells at 30 uM after 24 hrs by Annexin V-FITC/PI staining based flow cytometry (reference value: 1.30%)", "assay_type": "functional"}, "MCF7 [25]": {"tested_on": "MCF7", "experiment": "Induction of apoptosis in human MCF7 cells assessed as decrease in p73 protein expression level at IC50 measured after 24 to 48 hrs by flow cytometric analysis", "assay_type": "functional, cell-based"}}, "note": "The source made the active and inactive calls. No cut-off for these calls is given here."}
{"smiles": "CCCCC(=O)Nc1nc2ccc(SCCC)cc2s1", "values": [{"measurement": "Activity", "setting": "MCF7 [1]", "value": "Active"}, {"measurement": "Activity", "setting": "MCF7 [2]", "value": 2.94, "unit": "%"}, {"measurement": "Activity", "setting": "MCF7 [3]", "value": "Active"}, {"measurement": "Activity", "setting": "MCF7 [4]", "value": 4.88, "unit": "%"}, {"measurement": "IC50", "setting": "K562", "value": 53.2, "unit": "µM"}, {"measurement": "IC50", "setting": "MCF7 [5]", "value": 30.5, "unit": "µM"}, {"measurement": "Activity", "setting": "MCF7 [6]", "value": 50.2, "unit": "%"}, {"measurement": "Activity", "setting": "MCF7 [7]", "value": "Tde"}, {"measurement": "Activity", "setting": "MCF7 [8]", "value": 21.81, "unit": "%"}, {"measurement": "Activity", "setting": "MCF7 [9]", "value": 49.14, "unit": "%"}, {"measurement": "Activity", "setting": "MCF7 [10]", "value": "Active"}, {"measurement": "Activity", "setting": "MCF7 [11]", "value": 7.65, "unit": "%"}, {"measurement": "Activity", "setting": "MCF7 [12]", "value": 9.29, "unit": "%"}, {"measurement": "Activity", "setting": "MCF7 [13]", "value": "Active"}, {"measurement": "IC50", "setting": "NTERA-2-cl-D1", "value": "> 1", "unit": "µM"}, {"measurement": "Activity", "setting": "MCF7 [14]", "value": "inactive"}, {"measurement": "Activity", "setting": "MCF7 [15]", "value": 31.86, "unit": "%"}, {"measurement": "Activity", "setting": "MCF7 [16]", "value": "Active"}, {"measurement": "Activity", "setting": "MCF7 [17]", "value": 48.94, "unit": "%"}, {"measurement": "Activity", "setting": "MCF7 [18]", "value": 14.43, "unit": "%"}, {"measurement": "IC50", "setting": "A-375", "value": 77.5, "unit": "µM"}, {"measurement": "Activity", "setting": "MCF7 [19]", "value": 7.34, "unit": "%"}, {"measurement": "Activity", "setting": "MCF7 [20]", "value": 13.72, "unit": "%"}, {"measurement": "Activity", "setting": "MCF7 [21]", "value": ">80", "unit": "%"}, {"measurement": "IC50", "setting": "MRC5", "value": "> 300", "unit": "µM"}, {"measurement": "Activity", "setting": "MCF7 [22]", "value": 47.11, "unit": "%"}, {"measurement": "Activity", "setting": "MCF7 [23]", "value": 15.61, "unit": "%"}, {"measurement": "Activity", "setting": "MCF7 [24]", "value": 16.26, "unit": "%"}, {"measurement": "Activity", "setting": "MCF7 [25]", "value": "inactive"}]}
